A selection: hits, their analogues and other compounds. The true share with any hit is near 4.9%.
RAM network inh: inhibitors of the yeast RAM network; 1.8% of 190,000 active; inhibition, % at 50 µM; AID 868; S. cerevisiae dse1pr::URA3 reporter, 5-FOA growth OD615, 2 d; analog-sensitive cbk1-as2 kinase mutant strain;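 active = inhibition above a set limit, 3 SD over mean compound inhibition, cut at about 8.4% in these data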;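 also: 0% = DMSO-only wells with no growth and 100% = 10 µM 1-NA-PP1 full growth; inhibition rescues growth on 5-FOA so higher OD means more RAM inhibition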
NPY1 pot ag: potentiates or activates human NPY-Y1 receptor | activation, % at 3.6 µM | P25929 | 0.37% of 220,000 active | NPY-Y1 expressing cells, potentiator/agonist activation; in the data active = activation above about 33%, passing the limit was not always enough;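 also: cells stimulated with NPY at EC10 then isoproterenol at EC100; 0% = low agonist plus stimulus and 100% = saturating agonist plus stimulus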
WT yeast gro inh: growth inhibition of WT yeast, mitochondrial fusion screen; 2.1% of 190,000 active; mitochondrial fusion phenotypic screen, WT strain; inhibition, % at 10 µM; in the data active = inhibition above about 58%; tested in S. cerevisiae
NPY2 pot ag: human NPY-Y2 potentiation or agonism, primary screen; AID 1359; cells expressing NPY-Y2, potentiator/agonist read-out; P49146; 0.45% of 220,000 active; activation, % at 3.6 µM; in the data active = activation above about 27%;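 also: cells stimulated with NPY near EC25 plus isoproterenol at EC100; 0% = vehicle plus submaximal agonist and 100% = vehicle plus saturating agonist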
Target sequence (P49146 whole entry, looked up): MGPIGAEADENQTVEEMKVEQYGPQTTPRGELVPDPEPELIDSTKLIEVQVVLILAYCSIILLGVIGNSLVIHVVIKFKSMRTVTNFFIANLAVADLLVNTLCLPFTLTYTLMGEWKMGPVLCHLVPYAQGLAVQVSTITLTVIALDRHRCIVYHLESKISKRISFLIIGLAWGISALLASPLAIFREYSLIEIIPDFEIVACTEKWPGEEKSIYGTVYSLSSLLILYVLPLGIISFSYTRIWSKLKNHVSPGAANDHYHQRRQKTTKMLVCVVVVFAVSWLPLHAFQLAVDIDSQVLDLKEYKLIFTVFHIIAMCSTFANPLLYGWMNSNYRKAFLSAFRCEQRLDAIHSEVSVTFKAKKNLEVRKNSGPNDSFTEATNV
NPY Y2 blocker: antagonists of human neuropeptide Y receptor Y2 | inhibition, % at 2.7 µM | AID 793 | NPY-Y2 expressing cells, antagonist mode | P49146 | 0.99% of 140,000 active;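 also: 0% = vehicle with agonist challenge and 100% = reference antagonist with challenge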
NPY Y1 blocker: blocks the human neuropeptide Y Y1 receptor | P25929 | HEK293-CNG Y1 cells, membrane potential fluorescence; NPY at EC95, then isoproterenol | inhibition, % at 3.6 µM | 1% of 200,000 active | AID 1040;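 active = inhibition above the campaign mean inhibition of all tested compounds plus 3 SD, cut at about 20% in these data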;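 also: 0% = DMSO wells given NPY plus isoproterenol and 100% = isoproterenol alone without NPY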
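Assay system: HEK293 Y1/CNG channel cell line; Doses: single compound dose of 3.6 µM, 0.4% DMSO; Timing: dye 3 h, compound 60 min room temperature, stimulation 45 min; Technique: Membrane-potential fluorescent dye readout; Measure: % inhibition of NPY effect.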
NPY-Y1 ant conf: confirmation of human neuropeptide Y receptor Y1 antagonists; shares compounds with NPY Y1 blocker; HEK293-CNG NPY-Y1, membrane potential fluorescence, cAMP; NPY challenge against isoproterenol-raised cAMP; inhibition, % at 3.6 µM; 21% of 1,200 active; AID 1254; in the data active = inhibition above about 20%;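 also: 0% = vehicle with agonist plus stimulus and 100% = stimulus alone without agonist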
NPY2 antag ctr: antagonizes human NPY-Y2, counter-screen to NPY-Y1 antagonists. shares compounds with NPY Y1 blocker. HEK293 NPY-Y2 CNG membrane potential fluorescence, antagonism; cells given NPY, then isoproterenol. inhibition, % at 3.6 µM. 28% of 1,200 active. AID 1255;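 also: 0% = DMSO with agonist challenge and 100% = reference antagonist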
* marks the source's active call; other numbers are inactive results; . = no result given. Rule as the data show it, unless noted: active = inhibition above about 17%; inactive = the rest.

SMILES | RAM network inh | NPY1 pot ag | WT yeast gro inh | NPY2 pot ag | NPY Y2 blocker | NPY Y1 blocker | NPY-Y1 ant conf | NPY2 antag ctr
Cc1sc2ncnc(SCc3ccc(C(=O)O)cc3)c2c1C | 4 | 3 | 1 | -20 | . | 6 | . | .
O=C(CCCOc1ccc(Cl)cc1Cl)N1CCN(c2ccccn2)CC1 | 1 | -28 | 47 | -14 | 11 | 24* | 8 | 11
COC(=O)[C@@]1(Cc2ccc(OC)cc2)[C@H]2c3cc(C(=O)N(C)C)n(Cc4ccc(OC(F)(F)F)cc4)c3C[C@H]2CN1C(=O)c1ccccc1 | 6 | 3 | 35 | 9 | 16 | 35* | 14 | 6
COc1ccccc1NC(=O)CCC(=O)Nc1ccccc1OC | -1 | -5 | -16 | 0 | 2 | -3 | . | .
CC(C)Cn1cc(C(=O)N2CCC(C)CC2)c2c3ccccc3n(C)c2c1=O | 0 | -2 | 13 | -13 | . | 23* | 4 | 8
Cc1cnc(NC(=O)CSc2nnc(CNc3ccc(F)cc3)n2CC2CCCO2)s1 (configuration not stated) | 1 | -9 | 1 | 5 | 1 | 0 | . | .
O=C(O)CCSc1nc2ccccc2s1 | 0 | -36 | -2 | -30 | 10 | 27* | 8 | 6
Cc1cc(N2CCN(c3ccc(F)cc3)CC2)nc(-c2ccccc2)n1 | 1 | -42 | 4 | -6 | 3 | 21* | 3 | 6
Cc1cccc(C(=O)NCC(=O)OCC(=O)N2CCCCC2)c1 | 1 | 14 | -13 | 11 | . | -4 | . | .
COc1ccc(-c2ccc(-c3noc(-c4ccco4)n3)c(OC)n2)cc1 | 4 | -3 | -22 | 6 | 1 | 78* | 3 | 5
Cc1cc(NC(=O)CC2CCCC2)n(-c2nc3ccccc3[nH]2)n1 | 3 | -24 | . | -7 | 17 | 21* | 17 | 8
COc1cccc(-c2nnc(SCc3ccc(C#N)cc3)n2Cc2ccco2)c1 | 4 | -8 | 27 | -3 | 6 | 13 | . | .
Cc1nc2ccccc2c(=O)n1NC(=O)c1ccco1 | -1 | -14 | 5 | -11 | 6 | 8 | . | .
CCN(CC(=O)Nc1ccc2c(c1)OCCO2)CC(=O)Nc1cc(C)on1 | 0 | -12 | -7 | 12 | 1 | 1 | . | .
Clc1cccc(OCCN2CCN(CCOc3cccc(Cl)c3)CC2)c1 | 2 | -5 | 60 | -4 | 11 | 21* | 5 | 7
CCOC(=O)c1cnc(SCCc2ccccc2)nc1N | 3 | -2 | 22 | -19 | 8 | 21* | 8 | 7
O=C(CCC1N=C2c3ccccc3N=C(SCc3ccccc3Cl)N2C1=O)NCc1ccco1 (configuration not stated) | 1 | -12 | 9 | 9 | 3 | 1 | . | .
COc1cccc(CN(C)C(=O)CCc2nnc(-c3ccsc3)o2)c1 | 0 | 16 | -4 | 7 | . | 3 | . | .
COc1cc2c(cc1Cl)/C(=C\CCN(C)C)c1ccccc1S2 | -1 | -37 | 53 | -19 | 11 | 29* | 13 | 18*
Clc1ccc(-c2nnc(-c3ccccc3Cl)o2)cc1 | 2 | -12 | -8 | -4 | 7 | 25* | 8 | 8
CCc1n[nH]c(=S)n1/N=C/c1ccc(N(C)c2ccccc2)cc1 | -1 | -16 | 72* | -32 | . | 35* | 18 | 11
Clc1ccc2c(N/N=C/c3cccnc3)ccnc2c1 | 3 | -9 | 28 | 4 | . | -3 | . | .
CCC(C)Sc1nc2c(c(=O)[nH]1)C(c1cccs1)C1=C(CCCC1=O)N2 (configuration not stated) | 2 | 7 | -8 | 1 | . | 22* | 3 | 9
CC(C)Cn1cc(C(=O)NCc2cccs2)c2c3ccccc3n(C)c2c1=O | 6 | -2 | 18 | 2 | 16 | 21* | 4 | 5
COc1ccc(CNC(=O)COC(=O)c2c[nH]c(=O)[nH]c2=O)cc1OC | 0 | -3 | 0 | 5 | 1 | 1 | . | .
SMILES | RAM network inh | NPY1 pot ag | WT yeast gro inh | NPY2 pot ag | NPY Y2 blocker | NPY Y1 blocker | NPY-Y1 ant conf | NPY2 antag ctr
Nc1nnc(SCC(=O)c2ccc([N+](=O)[O-])cc2)s1 | 2 | 6 | 0 | 12 | . | -5 | . | .
CCCCCCCn1c(=N)n(CC(O)c2ccco2)c2ccccc21 (configuration not stated) | 2 | -12 | 42 | -34 | . | 33* | 24* | 23*
CCc1ccc(Nc2nnc(SCC(=O)N(C)CC(=O)Nc3ccccc3CC)s2)cc1 | 1 | 14 | -18 | -7 | -1 | 0 | . | .
O=[N+]([O-])c1cc(C(F)(F)F)ccc1NCCCCNS(=O)(=O)c1ccc(Cl)cc1 | 8 | 3 | -7 | -1 | 2 | -1 | . | .
CCC1=NN2C(=N)/C(=C\c3ccc(SCc4ccco4)o3)C(=O)N=C2S1 | 3 | -3 | 26 | 15 | 3 | 4 | . | .
O=C(c1ccc2c(c1)OCO2)C1CCCN(C2CCN(CCc3ccccc3)CC2)C1 (configuration not stated) | 1 | -29 | 2 | -30 | . | 22* | 18 | 23*
CC1CC(C)CN(C2CCN(Cc3cccnc3)CC2)C1 (configuration not stated) | 1 | 0 | 63* | 8 | 1 | 21* | 0 | 4
COC(=O)c1ccc(NC(=O)CN2CCN(c3ccc(Cl)cc3)CC2)cc1 | 1 | 12 | -10 | -6 | 7 | 3 | . | .
CCOC(=O)N1CCC(NC(=O)C2CCN(S(=O)(=O)c3ccc4c(c3)oc(=O)n4C)CC2)CC1 | 1 | -6 | -13 | -10 | . | 7 | . | .
O=C(c1oc(=O)c2ccccc2c1-c1ccccc1)N1CCC(O)CC1 | 1 | 8 | 11 | 2 | 1 | 1 | . | .
CC(C)(C)c1ccc(CN2N=C(/C=C/c3ccccc3)CCC2=O)cc1 | 9.8* | -23 | 72* | -21 | . | 25* | 19 | 17
CC1=C(C(=O)NC2CCCCC2C)C2(CCC(C)CC2)OC1=O (configuration not stated) | 2 | 13 | 5 | -6 | 1 | 0 | . | .
CCOC(=O)C1(CCOc2ccccc2)CCN(Cc2ccncc2)CC1 | 1 | 6 | -1 | 3 | . | 1 | . | .
Cc1nn(-c2ccccc2)c(N2CCCC2)c1/C=C1\N=C(c2ccccc2)OC1=O | 1 | -17 | 0 | 9 | 1 | 0 | . | .
CCOC(=O)c1ccccc1Cc1nc2ccccc2c(=O)[nH]1 | 6 | -3 | -11 | -6 | 4 | 1 | . | .
Cc1ccc(CSc2nc3ccccc3cc2C=O)cc1 | 10* | 2 | 5 | -3 | -2 | 23* | 1 | 6
O=C(CCCCn1c(=O)[nH]c2ccccc2c1=O)N1CCN(c2cccc(C(F)(F)F)c2)CC1 | 2 | -56 | 13 | 4 | 2 | 21* | 3 | 3
CCCS/C(N)=N/N=C/c1ccccc1O | 3 | -3 | 5 | 2 | 1 | -4 | . | .
